Measurements reported in PMC4059252 (Journal of Medicinal Chemistry, 2014).

Assay: Metal cation competition
Format: physicochemical
Method in brief: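 200 μM ligand (1 mL) was labelled with 30–50 μCi neutralised 89Zr for 1 h at room temperature, and complete labelling was confirmed by radio-TLC. 200 μL aliquots were mixed with 200 μL 1 mM metal salt (e.g. CoCl2) at pH 7.4 and incubated at 37 °C with agitation. Radio-TLC at 1 h, 1, 5, 7 d gave % intact complex. Mean and SD from two experiment sets.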

^89Zr^4+ released (after 7 days of incubation with FeCl3): > 50% | ^89Zr^4+ released (in the presence of Ga^3+): ~9%
Compound: CC(=O)N(O)CCCCCNC(=O)CCC(=O)N(O)CCCCCNC(=O)CCC(=O)N(O)CCCCCN [DFO, desferrioxamine B]
